Measurements from the RNAGym collection of RNA variant scans (doi:10.1126/science.aae0568).
This sample holds only a part of the variants without activity.

B1: tRNA (parent)
chain: GUUCCGUUGGCGUAAUGGUAACGCGUCUCCCUCCUAAGGAGAAGACUGCGGGUUCGAGUCCCGUACGGAACG

Variants of: B1
Experiment: yeast fitness relative to wild type (ratio to wild type); higher = fitter; tRNA-Arg(CCU), competitive growth, 37 C, YPD
Outline: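 For this measurement, the tRNA-Arg(CCU) gene was varied by chemical synthesis at a 3% per-site mutation rate across 69 sites, and each variant was placed at the native genomic locus in Saccharomyces cerevisiae. The pooled strains went through a 24-hour competition in YPD at 37°C in six parallel replicates, with amplicons from start and end populations read by 100-nucleotide paired-end sequencing. Darwinian fitness relative to wild type followed from the change in each genotype's frequency. Genotypes needed ≥ 100 starting reads, and estimates < 0.5 were set to 0.5.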

| Variant | yeast fitness |
| --- | --- |
| C27G C31G G63U | ≤ 0.5 |
| C27U G39C C60A | ≤ 0.5 |
| C27G C30G G56U G63A | ≤ 0.5 |
| C27U A42G | 0.695 |
| C27U A45C U64G | 0.584 |
| C27U G38C G39A A43C C60G A65C | ≤ 0.5 |
| C27A U28C C29G A70G | ≤ 0.5 |
| C27G G48C C49G | 0.503 |
| C27G A40G C62U A65U | ≤ 0.5 |
| C27U A42G G67A | 0.589 |
| C27U A37G G41A G50C | 0.649 |
| C27G A45U C49U | ≤ 0.5 |
| C27G C30U G52C | 0.507 |
| C27G G38C C62G C66U | ≤ 0.5 |
| C27U C30G A45C C60U C62G | 0.818 |
| C27G C31A A69U | 0.589 |
| C27G A65U | 0.713 |
| C27G A65G | 0.694 |
| C27G G38C U64A | ≤ 0.5 |
| C27U C30U C46G | 0.558 |
| C27U G38A C66U | 0.623 |
| C27G U35A | 0.636 |
| C27U A36G G56C | ≤ 0.5 |
| C27A G56C | 0.627 |

| Variant | yeast fitness |
| --- | --- |
| C27A C55U C66A | ≤ 0.5 |
| C27U G38C G67A | ≤ 0.5 |
| C27U C29U A57C | ≤ 0.5 |
| C27U C31A U35G C55G | ≤ 0.5 |
| C27G A43C A57U | 0.599 |
| C27G U54A | 0.544 |
| C27U C33A C49G | ≤ 0.5 |
| C27G A42U C55U A70C | ≤ 0.5 |
| C27U C34U C49G G56C | ≤ 0.5 |
| C27G U28A G52A C55U | ≤ 0.5 |
| C27G G68C | 0.65 |
| C27G G67U | 0.632 |
| C27A C61A | 0.67 |
| C27A U28A G41A G48A | 0.75 |
| C27U C33G C34G G44A G50A G52A A65U | ≤ 0.5 |
| C27G C34G C46U C49U | ≤ 0.5 |
| C27G G38A G48C | 0.538 |
| C27G A45U G56C | 0.531 |
| C27G C33G A57C | ≤ 0.5 |
| C27G A40U G68C | 0.523 |
| C27A U28C A37C | ≤ 0.5 |
| C27U C46U G48A G68A | 0.635 |
| C27G C31G G38C | 0.504 |
| C27G A37C A42G G48C U59C | 0.533 |

| Variant | yeast fitness |
| --- | --- |
| C27G C34U C49U C66G | ≤ 0.5 |
| C27U G38A G51A | ≤ 0.5 |
| C27A C60G U64C | 0.779 |
| C27U C55A A69U | 0.549 |
| C27G C34U G41C G51A | ≤ 0.5 |
| C27U C55A G58A | ≤ 0.5 |
| C27U A43U C55G | 0.544 |
| C27A G41C | 1.18 |
| C27U C31U G48A | 1 |
| C27A U35C | 0.735 |
| C27A U35A | 0.662 |
| C27G U28A A43U | 0.582 |
| C27U C29U C62U | 0.578 |
| C27U C29A C49A | ≤ 0.5 |
| C27U A37U C49U | 0.549 |
| C27U A36C A57G | ≤ 0.5 |
| C27A C46A G63A | 0.714 |
| C27A G38A | 0.798 |
| C27G A40U U59C | 0.543 |
| C27G G38C C49G A70G | ≤ 0.5 |
| C27G U54C C62U | 0.552 |
| C27U A37C G56C G63C U64C | ≤ 0.5 |
| C27U C66A G68C | 0.543 |
| C27G C31G C61A | 0.693 |

| Variant | yeast fitness |
| --- | --- |
| C27G C33G G41A | ≤ 0.5 |
| C27G A45G G48A C66U | ≤ 0.5 |
| C27G A45C C55G G58C | ≤ 0.5 |
| C27G U35A A45U G67A | 0.612 |
| C27G C30U C66U | ≤ 0.5 |
| C27U C31U C60G | 0.581 |
| C27U G39C | 0.613 |
| C27U C31U U53C | 0.678 |
| C27U C49U U54A A57G C66A | 0.629 |
| C27G G38C | 0.5 |
| C27G C60A | ≤ 0.5 |
| C27G C60U | ≤ 0.5 |
| C27A G38U A45G G48C | ≤ 0.5 |
| C27G G39A | 0.615 |
| C27G A36G G52C | ≤ 0.5 |
| C27U A65U A70C | 0.607 |
| C27G A57G U59G | ≤ 0.5 |
| C27G C31G C33U | ≤ 0.5 |
| C27G A45U C55A | ≤ 0.5 |
| C27U C33U A40C C55A A65G | 0.503 |
| C27U A43C A69C | 0.754 |
| C27A G50C C62G C66U | 0.606 |
| C27G C31U C34G A37G A65C | ≤ 0.5 |
| C27G C30G G56U | 0.543 |

| Variant | yeast fitness |
| --- | --- |
| C27U C34G G50A G68C | ≤ 0.5 |
| C27A U35C A42U | ≤ 0.5 |
| C27G A37G | 0.678 |
| C27G A37U | 0.591 |
| C27A G44C G50C | 0.639 |
| C27A U53A | 0.639 |
| C27G G48A U59G | ≤ 0.5 |
| C27A U28A G41A G48A A65G | ≤ 0.5 |
| C27G A37C G39A A45C A65U | ≤ 0.5 |
| C27G G50C | ≤ 0.5 |
| C27A U35C U64A | ≤ 0.5 |
| C27U C30U A70G | 0.624 |
| C27G A43C A65U G67U | ≤ 0.5 |
| C27U A45C C49U G56A | ≤ 0.5 |
| C27G U54C A69G | 0.625 |
| C27U A43C U64C | 0.732 |
| C27A G39A A57G G68A | ≤ 0.5 |
| C27U G38A A69U | 0.667 |
| C27U G41A C60A | 0.878 |
| C27U G38C | 0.626 |
| C27U G38A | 0.773 |
| C27G C49U G63C | ≤ 0.5 |
| C27U C46G A69C | 0.757 |
| C27G A37C G48C C55A G63A | 0.526 |

| Variant | yeast fitness |
| --- | --- |
| C27G U47C G50A A57G C60G | 0.636 |
| C27A U28C C29G A65U | ≤ 0.5 |
| C27U G41A G58C A69C | 0.645 |
| C27G C30G A40G C49A | 0.571 |
| C27G U47A | 0.702 |
| C27A C49A G56C A65G | ≤ 0.5 |
| C27G A43C G63C | ≤ 0.5 |
| C27G U28A C30G C31U G68C A70C | ≤ 0.5 |
| C27A C61G G67A | ≤ 0.5 |
| C27U C30U A42C G58C | ≤ 0.5 |
| C27G U59G | 0.641 |
| C27U C30A A69U | 0.585 |
| C27U A65U | 0.99 |
| C27U G38C A69U | ≤ 0.5 |
| C27U A37G G38C A43C C62G | 0.508 |
| C27G C34G A45G G51C A70G | ≤ 0.5 |
| C27G C33U A45U G63A | ≤ 0.5 |
| C27U A36U A69C A70U | ≤ 0.5 |
| C27A G41C C66U | 0.689 |
| C27G A36U G39C | 0.526 |
| C27A G39C | 0.616 |
| C27U A37G A70C | 0.562 |
| C27G A36G G68A | ≤ 0.5 |
| C27U A45U | 1.02 |

| Variant | yeast fitness |
| --- | --- |
| C27U A45C | 0.947 |
| C27G A43G C60A | ≤ 0.5 |
| C27U C33U A36U | ≤ 0.5 |
| C27G G50A C60G | 0.778 |
| C27G U28G | 0.522 |
| C27G U28C | 0.609 |
| C27A U35C A37U C49U C55U C60G A65C | ≤ 0.5 |
| C27G G52A G63A | 0.533 |
| C27U A42U C61G | 0.545 |
| C27U C46U C61A | ≤ 0.5 |
| C27U C31A A45U | 0.747 |
| C27A C60U C61G A65G | 0.598 |
| C27G C31U C34G A37G G44A | ≤ 0.5 |
| C27A C61A G67C | ≤ 0.5 |
| C27U C66U A69U | 0.779 |
| C27U C31A | 0.758 |
| C27G C34A C61U | ≤ 0.5 |
| C27U A40U | 0.925 |
| C27U A40G | 0.834 |
| C27U C30U C34A C62A | ≤ 0.5 |
| C27G A45G C61U A69U | ≤ 0.5 |
| C27G C30U A65U A70U | 0.594 |
| C27G C29U C49U A70U | ≤ 0.5 |
